# MEX-5 binding: C. elegans MEX-5 TCR-2 RNA binding activity; MEX-5/FITC-TCR2 RNA binding, fluorescence polarization; hits give low values; activity score (negative = inhibition of binding), % at 10 µM; 0.38% of 300,000 active; AID 1832;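 active = inhibition past about -25% in most replicates, and total fluorescence under double the plate's negative control median, limit read from the data; inconclusive = replicates evenly split on the limit, or fluorescence at least double controls; inactive = too little inhibition in most replicates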
# EBV gp42 block: blocks Epstein-Barr virus glycoprotein 42 binding; Q1HVG2; Fluorescence polarization binding assay, mP read-out; inhibition, % (tested at 21.74 µM); 0.42% of 220,000 active
# Target sequence (Q1HVG2 whole entry, looked up): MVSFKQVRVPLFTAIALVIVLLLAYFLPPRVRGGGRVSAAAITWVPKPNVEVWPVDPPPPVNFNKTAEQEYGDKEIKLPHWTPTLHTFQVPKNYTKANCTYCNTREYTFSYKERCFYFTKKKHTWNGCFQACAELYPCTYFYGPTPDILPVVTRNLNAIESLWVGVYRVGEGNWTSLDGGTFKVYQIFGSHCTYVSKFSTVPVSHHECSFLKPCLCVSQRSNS
# RanGTP-Imp inh: disruptors of Ran-importin-beta complex formation – biochemical, FRET, CFP-Ran, YFP-importin-beta, homogeneous, primary screen. cell-free CFP-Ran/YFP-importin-beta FRET ratio. inhibition, % (no concentration beside the values). 1.1% of 300,000 active. AID 2216;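 active = more than half of the replicate wells show a fall in the fluorescence ratio signal beyond about 16%, limit read from the data, passing the limit was not always enough; inconclusive = exactly half of the replicate wells pass the set limit; inactive = fewer than half of replicates pass the limit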
# Runt-CBFb FRET: Runt domain-CBFb interaction inhibition; inhibition, % at 20 µM; AID 1496; Q01196+Q13951; 0.46% of 220,000 active; Cerulean-Runt/Venus-CBFb FRET ratio 530/480, 1 h;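 active = inhibition over about 50% at 20 µM in the single-dose screen, limit read from the data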
#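 Reagent – Venus-CBFb binding partner, 100 nM · Assay system – Cerulean-tagged RUNX1 Runt domain (FRET donor) fusion protein · Input – 100 nM per protein · Incubation – two 1 h room-temperature incubations shielded from light · Measured by – FRET fluorescence · Medium – Tris buffer pH 7.5 with salts and BSA · Benchmarks – unlabeled CBFb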
# Runt-SMMHC FRET: blocks binding of human RUNX1 Runt domain to CBFb-SMMHC | Q01196+Q13951 | Cerulean-Runt/Venus-CBFb-SMMHC FRET ratio 530/480, 1 h | inhibition, % at 20 µM | 0.74% of 220,000 active;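 active = mean inhibition across duplicate retests at 20 µM reaching about 50%, limit read from the data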;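 also: inhibitors lower the FRET ratio by blocking Runt binding to CBFb-SMMHC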
# PKD1 inh: inhibitors of human PKD1 kinase; inhibition, % (no concentration beside the values); 0.056% of 200,000 active; AID 797; PKD1 kinase fluorescence polarization assay
# YIC counter: counter-screen YIC FRET for RanGTP-importin-beta inhibitors | shares compounds with RanGTP-Imp inh | 40% of 1,000 active | Purified YIC probe, intramolecular FRET ratio YFP/CFP | IC50, µM | AID 435026;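 active = fitted half-maximal inhibitory concentration no more than tenfold above the top dose tested; inconclusive = flat fit with 30 to 70% activity, or poor fit; inactive = half-maximal concentration beyond tenfold above the top dose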
# Hits are given with their value; 0 = inactive; ? = inconclusive; - = no result given. Rows were chosen to be rich in hits. Some 2% of all compounds tested hit in one or more screens of this group. Rule as the data show it, unless noted: active = inhibition above about 50%; inactive = the rest.
SMILES,MEX-5 binding,EBV gp42 block,RanGTP-Imp inh,Runt-CBFb FRET,Runt-SMMHC FRET,PKD1 inh,YIC counter
Nc1nonc1-n1nnc(C(=O)N/N=C/c2ccc(OCc3ccccc3)cc2)c1CN1CCCCC1,0,-,0,-,-,-,-
COc1ccc(CNC(=O)C2CC(=O)N(C3CCCCC3)C2)cc1 (stereo not drawn),0,-,21.1,-,-,-,0
Cc1ccc2[nH]c3c(c2c1)CCCC3NCCO (stereo not drawn),0,-,0,-,-,-,-
CCOc1ccc2nc(N3C(=O)CNC3=S)sc2c1,0,0,0,0,0,-,-
COc1ccc(C(NC(=O)c2cc(OC)ccc2OC)c2ccccc2)cc1 (stereo not drawn),0,-,0,-,-,-,-
COc1ccc(NC(=O)/C(C#N)=C\c2ccc(N3CCOCC3)o2)cc1,?,0,18,0,0,0,47
COc1cccc(-n2c(N)c(C#N)c3ccc([N+](=O)[O-])cc3c2=O)c1,0,0,0,0,0,0,-
O=C(NCc1cccc(Cl)c1)C1CCN(S(=O)(=O)c2ccc(F)cc2)CC1,0,-,0,-,-,-,-
Cc1cc(C)c2cc(C#N)c(NCCNC(=S)NCCCN3CCOCC3)nc2c1,0,0,0,0,0,0,-
Cc1ccc(S(=O)(=O)CC(=O)N(CCCN(C)C)c2nc3ccc(C)cc3s2)cc1,0,-,21,-,-,-,0
O=C(Nc1ccc(F)c(Cl)c1)NC1CC1,0,0,0,0,0,0,-
Cc1nc(N)c(C#N)c(-c2cccnc2)c1-c1ccccc1,0,-,0,-,-,-,-
CCn1c(SCC(=O)NCc2ccco2)nnc1-c1ccncc1,0,0,0,0,0,0,-
OCCN1CCN(c2nc(-c3ccccc3)c3cc(Cl)ccc3n2)CC1,0,0,18.4,-,51.8,0,24.4
CC(C)(C)C(=O)Nc1ccccc1C(=O)NCCC(=O)Nc1ccccc1,0,-,0,-,-,-,-
CC1=Nc2ccccc2/C1=C\c1nc(-c2ccc(F)cc2)oc1O,-36.3,137.9,22.2,0,0,0,0
CN(Cc1cn(Cc2ccccc2)nc1-c1ccc2c(c1)OCO2)Cc1nccn1C,0,0,0,0,0,0,-
COC(=O)c1sccc1NC(=O)c1csc(C)c1,0,0,19,0,0,0,0
CCN(CC)C(=O)Oc1ccc2c(c1)O/C(=C\c1ccco1)C2=O,0,-,18,-,-,-,8.2
CSc1ccccc1C(=O)NCc1ccc(C)cc1,0,0,0,0,0,0,-
CCOC(=O)c1ccc2c(c1)C1C=CCC1C(C(=O)OCC)N2 (stereo not drawn),0,-,0,-,-,-,-
CCCOC(=O)CSC1=C(C#N)C(c2ccccc2OCC)C(C#N)C(=O)N1 (stereo not drawn),0,0,21.3,0,0,0,0
COc1ccc(NC(=O)c2cc3ccc(O)cc3o/c2=N\O)cc1,0,-,28,-,-,-,51
COCCNC(=O)C(C)OC(=O)c1cc2occc2n1C (stereo not drawn),0,0,19.2,0,0,0,0
COc1cc(C(=O)NCCNc2nc3cc(C)ccc3cc2C#N)cc(OC)c1OC,0,-,17,-,-,-,30
SMILES,MEX-5 binding,EBV gp42 block,RanGTP-Imp inh,Runt-CBFb FRET,Runt-SMMHC FRET,PKD1 inh,YIC counter
COc1ccccc1NC(=O)COC(=O)C1CC1,0,0,0,0,0,0,-
O=[N+]([O-])c1cccc(-c2n[nH]c(=S)n2-c2ccc(Br)cc2)c1,0,0,22.7,0,0,0,0
CCCCC1=CC2=C(c3ccco3)C(=O)C(C)(OC(=O)c3ccc(OC)cc3)C(=O)C2=CN1CCOC (stereo not drawn),0,0,0,0,0,-,-
Cc1c(C(=O)OC/C(O)=C(\C#N)c2nc3ccccc3[nH]2)oc2ccc(Br)cc12,0,0,0,0,0,-,-
CCC(=O)N(CC(=O)Nc1sc(C)c(C)c1C(N)=O)C1CCCC1,0,0,22,0,0,0,0
Cc1ccc2c(c1)N(CC(=O)NC1CCCC(C)C1C)C(=O)c1cccnc1O2 (stereo not drawn),0,-,0,-,-,-,-
O=C(COC(=O)c1ccc2ccccc2c1)NCCCc1ccccc1,0,0,16.6,0,0,0,0
O=C(c1cccc(Br)c1)N1CCCc2ccccc21,0,-,0,-,-,-,-
C=C(C)Cn1c(SCC(=O)O)nnc1-c1ccc(OC)cc1,0,0,21.7,0,0,0,0
CC1=NC(Nc2nc(C)c3ccccc3n2)=NC(C)(C)C1,0,0,30,0,0,0,0
Cc1cc(-c2ccc(S(=O)(=O)N3CCN(c4ccccc4F)CC3)s2)on1,0,-,0,-,-,-,-
CCc1cc(=O)oc2cc(C)cc(OC(C)C(=O)NCCCn3ccnc3)c12 (stereo not drawn),0,-,0,-,-,-,-
Cc1nc2[nH]c(=O)c3c(n2n1)NC1=C(C(=O)CC(C)(C)C1)C3c1ccccc1 (stereo not drawn),0,0,49,78,136,0,4.3
N#Cc1c2ncn(CC(=O)c3ccc(Br)cc3)c(=O)c2c2n1CCC2,0,0,16,0,0,0,0
Cc1cccc(-c2cc3nc(-c4ccccc4)cc(N4CCC5(CC4)OCCO5)n3n2)c1,0,0,0,0,0,0,-
COc1ccccc1CNC(=O)CCN1C(=O)c2ccccc2C1=O,0,-,0,-,-,-,-
COCCCN1C(=O)/C(=C/c2ccc(CNS(=O)(=O)c3ccccc3)o2)C(C(=O)OC)=C1C,0,0,0,0,0,0,-
CN1CCc2c(sc(/N=C/c3cc(C(C)(C)C)ccc3O)c2C#N)C1,0,0,0,0,0,-,-

# Screening results deposited in PubChem BioAssay by several laboratories.
